Source: PubChem BioAssay (several laboratories)
Most compounds without a hit are left out; they make up all but 2.7% or so of the library.
L929 necroptosis: L929 zVAD cell death inhibition. L929 zVAD necroptosis rescue, ATP luminescence, 24 h; with zVAD 60 µM. viability rescue, % at 10 µM. hit rate 0.38% among 220,000. AID 1377;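 active = activation, scaled between plate controls, above about 75%, limit read from the data; inactive = activation under that limit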;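 note: 0% = zVAD with DMSO and 100% = DMSO alone without zVAD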
PfM18AAP inh: PfM18AAP enzyme inhibition; recombinant PfM18AAP, H-Glu-NHMec fluorogenic cleavage; hit rate 1.2% among 290,000; inhibition, % at 7.35 µM;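 active = inhibition above the campaign mean inhibition over all tested compounds plus 3 SD, cut at about 28% in these data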;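 note: 0% = plate median of test compound wells and 100% = 2 mM ZnCl2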
Wee1 degr inh: inhibitors of human Wee1 degradation; AID 1321; hit rate 1.2% among 220,000; HeLa Luc-Wee1K328M stability, luciferase luminescence; 100% = proteasome inhibitor MG132 effect; reporter increase, % at 5 µM;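 active = activation above the mean of all tested compounds plus 3 SD, set per screening run, cut at about 8.8% in these data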;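 note: cells exposed to compound for 20 h before luminescence read; 0% = DMSO alone and 100% = MG132 at 30 µM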
p97 inhibitor: blocks human p97 ATPase activity; recombinant p97 ATPase, Kinase-Glo ATP luminescence, 3 h; P55072; hit rate 0.42% among 220,000; AID 1481; inhibition, % at 8 µM; in the data active = inhibition above about 15%;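 note: 0% = DMSO vehicle and 100% = wells lacking enzyme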
TNF death inh: TNF-alpha cell death inhibition in Jurkat FADD-/- cells; Jurkat FADD-/- TNF necroptosis rescue, ATP luminescence, 24 h; 0 = TNF only, 100 = no-TNF cells; activation (protection from cell death), % at 10 µM; hit rate 0.068% among 220,000;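 active = activation, meaning protection from cell death, of at least 50% relative to plate controls; inactive = activation below 50%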;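 note: necroptosis triggered by 40 ng/mL TNF-alpha added together with compound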
RBBP9 inh: inhibitors of human serine hydrolase RBBP9; hit rate 0.2% among 220,000; recombinant RBBP9, FP-Rh probe fluorescence polarization; O75884; AID 1515; inhibition, % at 7.94 µM;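 active = inhibition above the campaign mean of all tested compounds plus 3 SD, cut at about 14% in these data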;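 note: plate controls were DMSO wells with RBBP9 for no effect and wells lacking RBBP9 protein for full effect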
Target sequence (O75884 whole entry, looked up): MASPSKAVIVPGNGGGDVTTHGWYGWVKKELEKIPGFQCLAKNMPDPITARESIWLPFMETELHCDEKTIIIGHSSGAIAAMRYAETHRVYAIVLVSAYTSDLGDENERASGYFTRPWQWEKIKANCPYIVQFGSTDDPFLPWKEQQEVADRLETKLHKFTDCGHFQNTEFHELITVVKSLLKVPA
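system = RBBP9 protein | input = RBBP9 at 2.5 µM in dispensed solution, before mixing | measured by = fluorescence polarization (mP), excitation 525 nm, emission 598 nm | incubation = enzyme-compound preincubation 30 min, then probe labeling 45 min, 25 °C | buffer or medium = Tris-NaCl-Pluronic buffer, pH 8.0 | compound = single dose 7.94 µM | also added = FP-Rh probe, 375 nM dispensing solution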
Numbers without * were called inactive; · = no result shown.

SMILES	L929 necroptosis	PfM18AAP inh	Wee1 degr inh	p97 inhibitor	TNF death inh	RBBP9 inh
Oc1ccc2nnc3c(Br)cnn3c2c1	·	11	·	·	·	·
CC1CCC2(CC1)NC(=O)N(CC(=O)N1CCN(S(=O)(=O)c3ccccc3)CC1)C2=O (centres undefined)	1	-5	9.7*	2	-1	1
COC(=O)c1cccc(/C=N/NC(N)=S)c1O	2	31*	-1	5	-13	-4
C#CCOc1ccc(C2C3=C(CC(C)(C)CC3=O)N(CC(=O)O)C3=C2C(=O)CC(C)(C)C3)cc1OC	·	32*	·	·	·	·
COC(=O)C1=C(C)Nc2[nH]c(=S)[nH]c(=O)c2C1c1ccc(O)cc1 (centres undefined)	0	23	-2	4	-1	-5
CN1CCN(c2ccc(NC(=O)CSc3ccccc3)cc2F)CC1	1	-1	9.8*	-2	-2	-5
CCOC(=O)C1(CCCc2ccccc2)CCN(C(=O)Cn2nc(C)nc2C)CC1	0	1	0	-1	-1	0
O=C(O)c1cncc(C#CCC2CCCCC2)c1	1	4	3	7	2	2
O=C(CN1CCN(c2ccc(O)cc2)CC1)Nc1ccc(SC(F)F)cc1	0	28*	0	2	-3	-4
CCOC(=O)COc1cccc2c(=O)n(CC(=O)NCc3ccc4c(c3)OCO4)ccc12	0	-7	9.6*	-2	-8	-5
CCOC(=O)Nc1sc2c(c1C(=O)OCC)CCC2	0	-8	-1	-3	0	5
O=C(OCCN(C1=NS(=O)(=O)c2ccccc21)c1ccccc1Cl)c1ccc(Cl)cc1	-1	6	9.7*	1	-2	-2
CCOC(=O)C(C)Sc1nc(-c2ccco2)cc(C(F)(F)F)c1C#N (centres undefined)	0	9	9.9*	0	0	-1
O=C(N/N=C/c1ccc([N+](=O)[O-])o1)c1ccc2c(c1)OCO2	·	30*	·	·	·	·
COc1ccc(NC(=S)N(CCN2CCOCC2)Cc2cc3cc4c(cc3[nH]c2=O)OCCO4)cc1	1	25	2	-4	1	-4
COc1ccc(Nc2n[nH]c(C)c2[N+](=O)[O-])cc1	4	0	0	4	2	3
Cc1ccc(C(=O)Nc2ccc(N3CCOCC3)nc2N2CCOCC2)cc1	1	28*	4	-2	1	0
CC(C)C(=O)NC(c1ccco1)c1ccc2cccnc2c1O (centres undefined)	4	30*	6	-1	-21	-2
Cn1cc(Br)c(C(=O)NC2CCCCCC2)n1	·	-3	·	·	·	·
COCCCNCCOc1ccc(C(C)(C)c2ccccc2)cc1	2	1	9.7*	-1	2	1
Cc1cc(C)nc(SCC(=O)N/N=C/c2cc(C)n(-c3ccccc3C)c2C)n1	0	8	1	-1	-2	5
Cc1cccc(C(=O)NC(=S)NNC(=O)c2ccccc2Cl)c1	1	29*	-1	2	-6	-2
N#Cc1c(-c2ccncc2)c2c([nH]c1=S)CCCC2	0	11	-3	-1	-3	-6
COc1ccc(/C(C)=N/Nc2ccc(C(=O)O)cc2)c(OC)c1	2	29*	-4	3	1	4
O=c1cc(CO)oc(CN2CCN(c3cccc(C(F)(F)F)c3)CC2)c1O	0	29*	1	3	-1	-8
SMILES	L929 necroptosis	PfM18AAP inh	Wee1 degr inh	p97 inhibitor	TNF death inh	RBBP9 inh
O=c1[nH][nH]c(=S)n1C1CCCCC1	0	58*	7	-2	-1	-6
CCN(CC)CC(=O)Nc1ccc([N+](=O)[O-])cc1	0	0	0	3	0	2
Cc1cc2c(c(=O)n1CCCn1ccnc1)C(c1ccco1)C(C#N)=C(N)O2 (centres undefined)	0	28*	1	-3	-1	-5
O=C(NC(=S)NCCC1=CCCCC1)c1cncc(Br)c1	1	-9	1	-1	1	-7
Cc1c(C)c2ccc(OC(C)C(=O)NCCCN3CCOCC3)c(C)c2oc1=O (centres undefined)	·	-13	·	·	·	·
COCCNC(=O)C(C)Oc1ccc(Cl)cc1Cl (centres undefined)	-1	2	1	-1	-1	-4
COc1ccc(-c2nc(CC(=O)O)cs2)cc1OC	0	6	23*	3	1	2
C=C(C)CN=c1scc(C)n1/N=C/c1ccco1	1	5	-1	5	3	-4
Cc1ccc(N(CC(=O)NC2CCCCC2)S(=O)(=O)c2cccs2)cc1	·	7	·	·	·	·
O=C(CCNC(=O)c1ccccc1Cl)Nc1ccncc1	·	2	·	·	·	·
COC(=O)N/N=C/c1ccc(-c2ccc(C)c(Cl)c2)o1	1	4	2	-4	2	-6
N#CC(C#N)=C1C=CC=CN1/C(=C\c1ccco1)C(=O)c1ccc(Br)cc1	-2	-24	-1	3	62*	3
O=C(O)CC(C(=O)O)N1C(=O)/C(=C/C=C/c2ccco2)SC1=S (centres undefined)	0	31*	-1	13	2	-5
O=Nc1c(O)[nH]c2ccc(F)cc12	40	-4	-2	-3	-1	10
CCOC(=O)c1c(NC(=O)Nc2ccc(C)cc2)sc2c1CCN(C)C2	0	-6	10*	0	2	7
O=C(CSc1ccc(F)cc1)Nc1ccc(C2SCCS2)cc1	0	4	9.5*	2	5	4
c1ccc2[nH]c(NC3=NCCC3)nc2c1	0	8	0	2	1	2
Cc1ccsc1C(=O)NNC(=O)C1C2C=CC(C2)C1C(=O)O (centres undefined)	0	-9	10*	3	1	-6
C=CCn1c(C)cc(C(=O)CSc2nc(N)cc(N)n2)c1C	-1	8	2	8	-1	8
CC1CCCN(C(=O)CCNS(=O)(=O)c2ccc3c(c2)c(=O)n(C)c(=O)n3C)C1 (centres undefined)	·	-8	·	·	·	·
CCN1C/C(=C/c2ccc(OC)c(O)c2)C(=O)/C(=C/c2ccc(OC)c(O)c2)C1	57	13	0	4	-9	7
O=C1CNC(=S)N1Cc1ccccc1	0	-2	9.5*	-2	0	-9
Cc1noc(NC(=O)c2c(-c3c(Cl)cccc3Cl)noc2C)c1[N+](=O)[O-]	-1	3	8.9*	3	-2	-2
COc1cc(/C=N/n2c(COc3ccccc3)n[nH]c2=S)cc(Br)c1O	·	31*	·	·	·	·
Cc1ccc(CSCC(=O)Nc2ccc3c(c2)OCO3)cc1	0	-11	0	-3	6	-9
CC1CCCCN1S(=O)(=O)c1ccc(C(=O)Nc2ccccc2-c2nc3ccccc3[nH]2)cc1 (centres undefined)	5	0	11*	4	17	-10
FC(F)(F)c1cccc(NC(=S)NNC(=S)Nc2ccc(Cl)cc2)c1	64	14	1	6	3	-5
